We go through six molecules from ChEMBL document CHEMBL4130546, “Structures of the Largest Amphidinol Homologues from the Dinoflagellate Amphidinium carterae and Structure-Activity Relationships” (J Nat Prod, 2017).

Molecules are shown by their SMILES.

Series [1] relates to Lipid bilayer. The series can be described thus: Membrane disrupting activity in large unilamellar vesicles assessed as calcein AM dye leakage at 10 uM by fluorescence assay relative to control. It counts as physicochemical. Summed up: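 Calcein-loaded POPC or POPC/cholesterol (9:1 mol ratio) LUVs, with excess dye removed by Sepharose 4B gel filtration in Tris-HCl pH 7.5 containing 1 mM EDTA and 150 mM NaCl. Lipid at 27 μM in PBS. Fluorescence (ex 490/em 517 nm) read before and after adding compound. Triton X-100 was then added to define 100% leakage.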

A further series relates to Erythrocyte. The series can be described thus: Hemolytic activity in human erythrocytes after 18 hrs by colorimetric method. The class given is ADME, cell-based. A digest of the protocol: (§1)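 Human RBCs washed in PBS (pH 7.4) by centrifugation and diluted to a 1% suspension (~1.7 × 10^7 cells/mL). 190 μL suspension mixed with 10 μL sample (up to 80 μM) or PBS; water-lysed RBCs served as 100%. Incubated at 37 °C for 18 h, centrifuged, supernatant absorbance read at 450 nm. % hemolysis and EC50 taken from dose-response curves.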

The test system of series [2] is Lipid bilayer. The series can be described thus: Membrane disrupting activity in POPC/cholesterol large unilamellar vesicles assessed as calcein AM dye leakage at 80 uM by fluorescence assay relative to control. The class given is physicochemical. Summed up:
(§2)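 Calcein-loaded LUVs of POPC or POPC/Chol (9:1 mol) freed of external dye on Sepharose 4B in Tris-HCl pH 7.5, EDTA, NaCl. Vesicles diluted in PBS to 27 μM lipid and fluorescence read (ex 490/em 517 nm). Sample added and fluorescence re-read, then Triton X-100 added to give 100% leakage.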

In another series the test system is Aspergillus niger. The series can be described thus: Antifungal activity against Aspergillus niger NBRC 31032 after 2 days by paper disk method. The class given is functional. A digest of the protocol:
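A. niger grown 2 days at 25 °C in glucose/peptone broth, spread on agar of the same medium (1.5% agar). Samples in MeOH spotted on 8 mm paper disks, up to 60 μg/disk; after 2 days at 25 °C the inhibition zone was measured and minimum effective concentration recorded.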

In series [3] the test system is Lipid bilayer. The series can be described thus: Membrane disrupting activity in POPC large unilamellar vesicles assessed as calcein AM dye leakage at 80 uM by fluorescence assay relative to control. The class given is physicochemical. Summed up:
as §2

Series [4] has as its system Lipid bilayer. The series can be described thus: Membrane disrupting activity in POPC large unilamellar vesicles assessed as calcein AM dye leakage at 20 uM by fluorescence assay relative to control. The class given is physicochemical. A digest of the protocol:
as §2

Series [5] has as its system Lipid bilayer. The series can be described thus: Membrane disrupting activity in POPC/cholesterol large unilamellar vesicles assessed as calcein AM dye leakage at 20 uM by fluorescence assay relative to control. It counts as physicochemical. Summed up: as §2
Series [6] in a line: Hemolytic activity in human erythrocytes at 20 uM after 18 hrs by colorimetric method. The note with it: read-out: Activity. It counts as ADME, cell-based, Erythrocyte. A digest of the protocol: as §1

For `C=C/C=C/CC/C=C/C=C/C=C/CC/C=C/[C@H](O)[C@H](O)[C@@H]1O[C@@H]([C@H](O)[C@H](O)C(=C)CC[C@@H](O)[C@H]2C[C@@H](O)[C@@H](O)[C@H]([C@@H](O)[C@H](O)/C=C(\C)CC[C@H](O)C[C@H](O)[C@H](O)[C@@H](C)C[C@H](O)[C@@H](O)CCCCC[C@@H](O)CCC[C@@H](O)/C=C/C[C@@H](O)/C=C/C[C@@H](O)CO)O2)C[C@@H](O)[C@H]1O`, the Activity in the series with Lipid bilayer [1] was 100%.

The term EC50 denotes the concentration that produces a half-maximal response. A lower EC50 goes with an effect from little substance. For `C=CCC/C=C/C=C/C=C/CC/C=C/C(O)C(O)[C@@H]1O[C@@H](C(O)C(O)C(=C)CCC(O)[C@H]2C[C@@H](O)[C@@H](O)[C@H](C(O)C(O)/C=C(\C)CCC(O)CC(O)C(O)C(C)CC(O)CC(C)/C=C(\C)CC(O)CC(C)CCC(O)CC(O)C(O)C(C)CC(O)CC(O)C(O)C(C)C(O)CCCC(O)CCCC(O)CCCC(O)/C=C/CC(O)/C=C/CO)O2)C[C@@H](O)[C@H]1O` (stereo not given in full), the EC50 with Erythrocyte is > 10 µM. Further, the Activity was 20% with Lipid bilayer [2], 20% with Lipid bilayer [3], < 50% in the series on Lipid bilayer [4] and < 50% in the series with Lipid bilayer [5]. For the same molecule, the MEC in the series on Aspergillus niger is >15 µg.

`C=CCC/C=C/C=C/C=C/CC/C=C/C(O)C(O)C1OC(C(O)C(O)C(=C)CCC(O)C2CC(O)C(O)C(C(O)C(O)/C=C(\C)CCC(O)CC(O)C(O)C(C)CC(O)CC(C)/C=C(\C)CC(O)CC(C)CC(O)C3CC(O)C(O)C(CC(O)CC(O)CO)O3)O2)CC(O)C1O` (stereo not given) showed an EC50 in the series with Erythrocyte of 1.7 µM. Further, in the series with Aspergillus niger, the MEC was 6 µg.

On to `C=CCC/C=C/C=C/C=C/CC/C=C/C(O)C(O)C1OC(C(O)C(O)C(=C)CCC(O)C2CC(O)C(O)C(C(O)C(O)/C=C(\C)CCC(O)CC(O)C(O)C(C)CC(O)C(O)CCCC(O)CCCC(O)CCCC(O)/C=C/CC(O)/C=C/CC(O)CO)O2)CC(O)C1O` (stereo not given), for which the EC50 in the series on Erythrocyte is 2.9 µM. This molecule registered an MEC in the series with Aspergillus niger of 6 µg.

`C=CCC/C=C/C=C/C=C/CC/C=C/C(O)C(O)[C@@H]1O[C@@H](C(O)C(O)C(=C)CCC(O)[C@H]2C[C@@H](O)[C@@H](O)[C@H](C(O)C(O)/C=C(\C)CCC(O)CC(O)C(O)C(C)CC(O)CC(C)/C=C(\C)CC(O)CC(C)CCC(O)CC(O)C(O)C(C)C(O)CCCC(O)CCCC(O)CCCC(O)/C=C/CC(O)/C=C/CO)O2)C[C@@H](O)[C@H]1O` (stereo not given in full): in series [6], the hemolysis at 18 h, 20 µM is < 100%. In addition, the EC50 with Erythrocyte lay within 1 to 3 µM. In addition, the Activity in the series with Lipid bilayer [2] was 20%; in the series with Lipid bilayer [3] it was 20%; in the series with Lipid bilayer [4], < 50%; in the series with Lipid bilayer [5] it was < 50%. The MEC in the series with Aspergillus niger is >15 µg.

In turn, `C=CCC/C=C/C=C/C=C/CC/C=C/C(O)C(O)C1OC(C(O)C(O)C(=C)CCC(O)C2CC(O)C(O)C(C(O)C(O)/C=C(\C)CCC(O)CC(O)C(O)C(C)CC(O)C(O)CC(C)CC/C=C/CC(O)CO)O2)CC(O)C1O` (stereo not given) showed an EC50 in the series on Erythrocyte of 1.2 µM. In addition, the MEC in the series on Aspergillus niger came to 8 µg.
